# Most compounds without a hit are left out; they make up all but 1.5% or so of the library.
# PKA-R2B act: activators of human PKA-R2B complex | PKA-R2B holoenzyme dissociation, Cy5-IP20 fluorescence polarization; R2B truncated from residue 108, S112A mutant; 0% DMSO only, 100% 113 µM cGMP | activation, % at 11.4 µM | 340,000 compounds, 0.079% hits | P22694+P31323;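 active = activation above a cutoff set at the mean over all compounds plus 3 SD, cut at about 18% in these data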;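 note: higher means more holoenzyme dissociation and a rise in polarization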
# SIRT5 inh: blocks human SIRT5 desuccinylation of peptide; AID 652115; 330,000 compounds, 1.1% hits; Purified SirT5, succinyl-peptide AMC, trypsin-coupled fluorescence; inhibition, % at 15 µM; Q9NXA8; in the data active = inhibition above about 15%
# Target sequence (Q9NXA8 whole entry, looked up): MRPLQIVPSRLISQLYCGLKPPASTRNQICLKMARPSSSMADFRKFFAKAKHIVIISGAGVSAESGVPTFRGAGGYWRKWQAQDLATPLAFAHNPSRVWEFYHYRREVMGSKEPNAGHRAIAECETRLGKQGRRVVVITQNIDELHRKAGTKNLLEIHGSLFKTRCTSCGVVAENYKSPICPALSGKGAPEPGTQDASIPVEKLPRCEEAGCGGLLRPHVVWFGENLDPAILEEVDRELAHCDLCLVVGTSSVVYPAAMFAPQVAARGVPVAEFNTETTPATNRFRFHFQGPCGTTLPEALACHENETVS
# PKA-R1A activ: activators of PKA-R1A complex; activation, % at 11.4 µM; PKA-R1A dissociation, Cy5-IP20 fluorescence polarization; scaled: DMSO 0%, 113 µM cGMP 100%; 340,000 compounds, 0.083% hits; P00514+P68181;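 active = percent activation above the mean of all tested compounds plus 3 SD, cut at about 19% in these data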;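 note: higher means more PKAc released from R1A so a rise in polarization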
# CRFBP-R2 block: CRF-BP/CRF-R2 complex antagonism. HEK293 CRF-R2/CRF-BP, CRF-induced calcium fluorescence. inhibition, % at 11.8 µM. 350,000 compounds, 0.59% hits;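 active = inhibition of the ligand-induced calcium signal above about 50% at the single tested concentration, limit read from the data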
# S100A4 inh HTS: blocks human S100A4 binding to myosin IIA peptide. P26447. inhibition, % at 10.7 µM. 360,000 compounds, 0.14% hits. S100A4/TAMRA-MyoIIA peptide fluorescence polarization;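 active = mean inhibition of at least 70% across replicates, with every replicate also reaching that level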
#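 System – human S100A4 monomer protein, biochemical binding assay · Buffer or medium – Calcium-containing HEPES buffer, pH 7.2 · Timing – 5 min between mix addition and reading · Also added – TAMRA-labelled myosin IIA heavy-chain peptide probe, 5 nM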
# R1A FP artifact: FP assay interference, PKA-R1A counter-screen; shares compounds with PKA-R1A activ; Cy5-IP20 peptide alone, fluorescence polarization artifact counterscreen; activation, % at 11.4 µM; 280 compounds, 7% hits; AID 504799;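 active = mean activation over triplicate runs exceeds the adjusted cutoff derived for the parent primary screen, cut at about 19% in these data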;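 note: no PKA protein present so any polarization rise reflects compound interference; 0% = tracer peptide mix alone and 100% = mix with added PKA catalytic subunit; higher means stronger polarization artifact and likely false positive in parent screen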
# PKA-R1A act conf: confirmation of PKA-R1A complex activators. shares compounds with PKA-R1A activ. 280 compounds, 9% hits. Cy5-IP20 fluorescence polarization, PKA-R1A holoenzyme dissociation. activation, % at 11.4 µM;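 active = mean activation over replicate wells exceeds the adjusted hit threshold taken from the earlier primary screen, cut at about 20% in these data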;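 note: 0% = holoenzyme mix with DMSO only and 100% = cGMP-activated control wells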
# Target sequence (P00514 whole entry, looked up): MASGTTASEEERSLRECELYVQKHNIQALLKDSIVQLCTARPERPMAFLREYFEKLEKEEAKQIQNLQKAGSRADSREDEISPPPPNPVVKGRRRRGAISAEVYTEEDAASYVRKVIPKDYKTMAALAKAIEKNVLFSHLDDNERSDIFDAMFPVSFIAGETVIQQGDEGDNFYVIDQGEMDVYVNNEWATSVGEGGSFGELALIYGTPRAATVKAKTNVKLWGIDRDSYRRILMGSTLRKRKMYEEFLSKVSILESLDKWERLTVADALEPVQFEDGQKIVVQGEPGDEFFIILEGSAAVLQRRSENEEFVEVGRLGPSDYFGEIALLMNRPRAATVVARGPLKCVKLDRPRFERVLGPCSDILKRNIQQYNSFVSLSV
# * hit, by the source's call; x = no result shown.
SMILES,PKA-R2B act,SIRT5 inh,PKA-R1A activ,CRFBP-R2 block,S100A4 inh HTS,R1A FP artifact,PKA-R1A act conf
COc1ccc(Nc2cc(C)nc3ncnn23)cc1Cl,0.4,-1.3,22.3*,18.6,-0.3,2.4,-3.5
COc1ccc2c(c1OC)C(=O)OC2Nc1ncccc1C (stereo not drawn),8.0,x,18.9*,-6.0,x,5.2,1.0
COc1ccccc1-c1cc(C(=O)Nc2cccnc2)no1,-11.3,x,18.7*,-37.4,x,1.2,-1.3
COc1cccc(S(=O)(=O)Nc2ccc3c(c2)OC[C@H](C)NC[C@H](C)[C@@H](OC)CN(C)C3=O)c1,x,0.1,x,x,-9.6,x,x
Cc1ccn2c(NC3CCCC3)c(-c3ccncc3)nc2c1,3.7,-1.7,3.9,11.3,1.7,x,x
COc1cc2c3nnc(-c4ccccc4)c-3cn(Cc3ccc(F)cc3)c2cc1OC,-9.4,-1.8,-8.5,-7.2,-2.7,x,x
C[C@@H]1CN([C@H](C)CO)C(=O)c2cc(/C=C/c3ccccc3)cnc2O[C@H]1CN(C)C(=O)Nc1ccc(C(F)(F)F)cc1,x,5.2,x,x,-3.6,x,x
Cc1ccc(S(=O)(=O)NN=Cc2ccco2)cc1,0.8,0.8,21.9*,6.8,3.6,2.5,1.6
O=C1N(c2ccccc2)C2CS(=O)(=O)CC2N1c1ccc(Cl)c(Cl)c1 (stereo not drawn),-8.0,x,-2.6,-26.8,x,x,x
C[C@@H]1CN([C@H](C)CO)C(=O)CCCn2cc(nn2)CO[C@@H]1CN(C)S(=O)(=O)c1cccs1,x,-4.6,x,x,1.2,x,x
Cc1ccc(S(=O)(=O)N(CC(=O)NCCSc2ccccn2)c2cc(C)cc(C)c2)cc1,-3.8,x,-14.3,29.2,x,x,x
CSCC[C@H](NC(=O)c1nn(C)c(=O)c2ccccc12)c1nc2ccccc2[nH]1,-4.9,x,19.5*,-1.2,x,-0.9,-0.1
CC(=O)c1ccc(NC(=O)CSc2nc3nc(C)cc(C)n3n2)cc1,1.5,-2.2,18.6*,3.8,1.4,0.1,0.9
COc1cc(OC)cc(-c2nc(-c3ccccc3OC)no2)c1,11.7,x,19.1*,-1.5,x,3.2,5.2
Cc1ccc(-c2ccc([C@@H]3[C@@H](CO)N4C(=O)CN(C(=O)Cc5ccccn5)C[C@@H]34)cc2)cc1,x,1.7,x,x,8.8,x,x
CC1CC(N(C(=O)c2ccco2)c2ccccc2)c2ccccc2N1C(=O)c1ccco1 (stereo not drawn),-0.1,x,18.6*,18.7,x,0.1,2.4
COc1ncnc2c1oc1nc(CC(C)C)c3c(c12)CC(C)(C)OC3,10.1,x,19.8*,-60.8,x,0.8,3.3
CCCC1=NN(c2ccc([N+](=O)[O-])cc2)C(=O)/C1=C/N(C)C,1.6,3.0,19.1*,9.1,-1.9,1.7,0.4
COc1ccc(C(=O)C[n+]2cccc3cc(C)ccc32)cc1,1.1,-4.8,18.7*,4.2,-7.3,8.8,5.2
COc1ccccc1CCNC(=O)C(=O)c1cn(CC(=O)N2CCOCC2)c2ccccc12,1.8,7.8,18.8*,5.9,1.6,-2.1,-0.6
Cc1noc(C)c1S(=O)(=O)Nc1ccc2c(c1)CC(=O)N([C@@H](C)CO)C[C@H](C)[C@@H](CN(C)C(=O)Nc1cccc3ccccc13)O2,x,-3.0,x,x,-0.7,x,x
CCC(=O)N1CC(=O)N2[C@@H](CO)[C@@H](c3ccc(-c4ccc(C#N)cc4)cc3)[C@@H]2C1,x,2.7,x,x,19.6,x,x
Cc1ccc(-c2cc(C(=O)N3CCOCC3)no2)cc1,4.7,-3.8,20.9*,2.4,-3.4,6.0,5.1
O=C(Nc1ccccc1)N1C[C@@H]2[C@H](c3ccccc31)[C@H](CO)N2Cc1cocn1,x,1.1,x,x,3.3,x,x
Cc1ccc(S(=O)(=O)N(C)C[C@@H]2OCCCC[C@@H](C)Oc3ccc(NC(=O)Nc4c(C)noc4C)cc3C(=O)N([C@@H](C)CO)C[C@@H]2C)cc1,x,-1.6,x,x,-12.3,x,x
SMILES,PKA-R2B act,SIRT5 inh,PKA-R1A activ,CRFBP-R2 block,S100A4 inh HTS,R1A FP artifact,PKA-R1A act conf
O=C(NN1C(=O)NC2(CCCCC2)C1=O)c1cc(F)cc(F)c1,2.3,-1.6,-6.2,1.2,1.4,x,x
CCC(C)(C)n1nnnc1C(c1cc2cccc(C)c2[nH]c1=O)N1CCN(C(=O)c2ccco2)CC1 (stereo not drawn),2.0,x,19.3*,-11.1,x,4.0,1.9
O=C1/C(=C/c2cccnc2)SC(=S)N1CC1CCCO1 (stereo not drawn),-5.4,0.3,24.8*,2.4,-3.1,0.1,0.3
CCC(=O)Nc1ccc(C(=O)NNC(=O)COc2cccc(C)c2)cc1,3.9,-4.5,20.5*,-5.2,2.7,1.9,-2.5
CC#CC(=O)NC1CCCN(C2Cc3ccccc3C2)C1 (stereo not drawn),11.1,2.5,19.5*,0.6,-1.5,2.0,2.0
CNC(=O)COc1ncnc2scc(-c3ccc(F)cc3)c12,0.5,-0.9,19.2*,-7.3,-20.2,2.9,5.2
CCCCS(=O)(=O)N1CCCC(C(=O)Nc2ccc3c(c2)CCC3)C1 (stereo not drawn),0.9,-0.4,18.8*,6.5,-3.4,0.2,0.6
O=C(C[C@@H]1CC[C@H](NC(=O)C2CCOCC2)[C@@H](CO)O1)NCC1CC1,x,-12.0,x,x,0.6,x,x
COc1ccc(C(=O)Nc2c3c(nn2-c2ccc(Cl)cc2)CS(=O)(=O)C3)cc1,-7.9,-0.9,19.9*,-1.0,-4.3,0.1,-0.2
C[C@H](CO)N1C[C@H](C)[C@@H](CN(C)Cc2ccc(C(F)(F)F)cc2)Oc2ccc(NC(=O)CCN3CCOCC3)cc2CC1=O,x,6.7,x,x,-16.3,x,x
CC1=C(/C=C/C(C)=N\NC(=O)c2ccncc2)C(C)(C)CCC1,-0.4,3.9,0.2,-16.6,-3.9,x,x
CN(Cc1ccccc1)c1ccc(C(CC(N)=O)NC(=O)c2ccc(Br)cc2)cc1[N+](=O)[O-] (stereo not drawn),8.4,-3.9,25.2*,13.2,-1.1,18.9*,19.2*
CCOc1ccc(N/C=C/C(=O)c2ccc(OC)c(OC)c2)cc1,-7.3,3.9,1.1,7.8,-7.5,x,x
CNC(=O)C[C@H]1CC[C@H]2[C@@H](COc3ccc(NC(=O)NC4CCCC4)cc3C(=O)N2C)O1,x,-3.1,x,x,-2.7,x,x
C[C@@H]1CN([C@@H](C)CO)C(=O)c2cc(NC(=O)c3ccncc3)ccc2O[C@@H]1CN(C)C(=O)Nc1ccc2c(c1)OCO2,x,-8.4,x,x,-25.9,x,x
Cc1cc(NC(=O)CSCC(=O)OCC(=O)Nc2cc(C)c(C)cc2[N+](=O)[O-])no1,-6.1,-3.9,19.6*,-3.6,-4.9,5.8,10.1

# Screens (PubChem BioAssay)
